From ChEMBL document CHEMBL1126720 (J Med Chem, 1993)

What was measured:
[1] = (§1) Cytotoxicity was measured for 90% kill in UV4 cells under aerobic conditions; format: functional, Cricetulus griseus
In short: (§2)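 Clonogenic assay in magnetically stirred 10-mL suspensions of late log-phase UV4 cells at 2×10^6 cells/mL, 37 °C, continuously gassed with 5% CO2 in air or N2; samples removed periodically across a range of drug concentrations. CT10 (concentration × time for 10% survival) taken from survival curves; hypoxic selectivity = ratio of aerobic to hypoxic CT10.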

[2] = Ratio of aerobic CT10 to that of hypoxic CT10 (for a 1-h exposure); format: functional; in short: as §2
[3] = Hypersensitivity factor is the ratio of IC50(AA8) to IC50(UV4) under aerobic conditions; format: functional
In short: (§3)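 Log-phase AA8 (200 viable cells/well) or UV4 (300 viable cells/well) cells with 5000 lethally irradiated AA8 feeder cells per well, in α-MEM with 10% heat-inactivated fetal calf serum. Cell mass read after 72-78 h by methylene blue protein staining and absorbance. IC50 = concentration reducing cell mass to 50% of the mean of 8 same-plate controls; means of at least 3 determinations ± SEM. Hypersensitivity factor = aerobic IC50(AA8)/IC50(UV4).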

[4] = Growth inhibition against CHO-derived cell line AA8; format: functional, cell-based, Cricetulus griseus; in short: as §3
UV4 = assay: as §1; format: functional; settings: Cricetulus griseus; in short: as §2
[5] = Ratio of aerobic CT10 to that of hypoxic CT10; format: functional; in short: as §2
[6] = Growth inhibition against CHO-derived cell line AA8 (Non toxic at solubility limit) [RB6145 used as positive control]; format: functional, cell-based, Cricetulus griseus; in short: as §3
[7] = Hypersensitivity factor is the ratio of IC50(AA8) to IC50(UV4) under aerobic conditions; ND = Nontoxic at the solubility level; format: functional; in short: as §3
[8] = Cricetulus griseus, CHO-derived

Compound: O=[N+]([O-])c1nccn1CC(O)CNCCBr (stereo not given)
- CT10 [1]: 6600 µM·h
- Ratio [2]: 50
- HF ratio [3]: 5.9
- IC50 [4, 8]: 145 µM

Compound: CCN(CC)CCN
- HF ratio [3]: 0.99
- IC50 [4, 8]: 19000 µM

Compound: ClCCNCCNCCCl
- HF ratio [3]: 29
- IC50 [4, 8]: 30 µM

Compound: CCNCCNCC
- HF ratio [3]: 0.7
- IC50 [4, 8]: 2400 µM

Compound: Bis (2,4-pentanedionato) (N,N'-bis(2-chloroethyl)ethylenediamine)cobalt(III) Percholate [listing 1 of 2 here]
- IC50 ([4]; cho-derived): 890 µM

Compound: Bis (2,4-pentanedionato) (N,N'-bis(2-chloroethyl)ethylenediamine)cobalt(III) Percholate [listing 2 of 2 here]
- CT10 (UV4): 21500 µM·h
- HF ratio [3]: 14
- Ratio [5]: 1.6

Compound: Bis (2,4-pentanedionato) (N,N'-bis(2-diethylethylenediamine)cobalt(III) Percholate [listing 1 of 2 here]
- IC50 [6]: > 5000 µM

Compound: Bis (2,4-pentanedionato) (N,N'-bis(2-diethylethylenediamine)cobalt(III) Percholate [listing 2 of 2 here]
- HF ratio [7]: Nontoxic

Compound: Bis (2,4-pentanedionato) (N,N-bis(2-chloroethyl)ethylenediamine)cobalt(III) Percholate [listing 1 of 2 here]
- IC50 ([4]; cho-derived): 3.1 µM

Compound: Bis (2,4-pentanedionato) (N,N-bis(2-chloroethyl)ethylenediamine)cobalt(III) Percholate [listing 2 of 2 here]
- CT10 (UV4): 0.64 µM·h
- HF ratio [3]: 64
- Ratio [5]: 1.9

Compound: Bis (2,4-pentanedionato) (N,N-diethylethylenediamine)cobalt(III) Percholate [listing 1 of 2 here]
- IC50 ([4]; cho-derived): 34 µM

Compound: Bis (2,4-pentanedionato) (N,N-diethylethylenediamine)cobalt(III) Percholate [listing 2 of 2 here]
- HF ratio [3]: 0.9

Compound: Bis (3-chlorol-2,4-pentanedionato) (N,N-bis(2-chloroethyl)ethylenediamine)cobalt(III) Percholate [listing 1 of 2 here]
- IC50 ([4]; cho-derived): 26 µM

Compound: Bis (3-chlorol-2,4-pentanedionato) (N,N-bis(2-chloroethyl)ethylenediamine)cobalt(III) Percholate [listing 2 of 2 here]
- HF ratio [3]: 13

Compound: Bis (3-ethyl-2,4-pentanedionato) (N,N'-bis(2-chloroethyl)ethylenediamine)cobalt(III) Percholate [listing 1 of 2 here]
- IC50 ([4]; cho-derived): 139 µM

Compound: Bis (3-ethyl-2,4-pentanedionato) (N,N'-bis(2-chloroethyl)ethylenediamine)cobalt(III) Percholate [listing 2 of 2 here]
- HF ratio [3]: 4.8

Compound: Bis (3-ethyl-2,4-pentanedionato) (N,N-bis(2-chloroethyl)ethylenediamine)cobalt(III) Percholate [listing 1 of 2 here]
- IC50 ([4]; cho-derived): 2.3 µM

Compound: Bis (3-ethyl-2,4-pentanedionato) (N,N-bis(2-chloroethyl)ethylenediamine)cobalt(III) Percholate [listing 2 of 2 here]
- CT10 (UV4): 0.51 µM·h
- HF ratio [3]: 20
- Ratio [5]: 4.9

Compound: Bis (3-methyl-2,4-pentanedionato) (N,N'-bis(2-chloroethyl)ethylenediamine)cobalt(III) Percholate [listing 1 of 2 here]
- IC50 ([4]; cho-derived): 650 µM

Compound: Bis (3-methyl-2,4-pentanedionato) (N,N'-bis(2-chloroethyl)ethylenediamine)cobalt(III) Percholate [listing 2 of 2 here]
- CT10 (UV4): > 2720 µM·h
- HF ratio [3]: 2.7
- Ratio [5]: > 1

Compound: Bis (3-methyl-2,4-pentanedionato) (N,N-bis(2-chloroethyl)ethylenediamine)cobalt(III) Percholate [listing 1 of 2 here]
- IC50 ([4]; cho-derived): 4.6 µM

Compound: Bis (3-methyl-2,4-pentanedionato) (N,N-bis(2-chloroethyl)ethylenediamine)cobalt(III) Percholate [listing 2 of 2 here]
- CT10 (UV4): 2.4 µM·h
- HF ratio [3]: 48
- Ratio [5]: 20

Compound: Bis (3-n-propyl-2,4-pentanedionato) (N,N-bis(2-chloroethyl)ethylenediamine)cobalt(III) Percholate [listing 1 of 2 here]
- IC50 ([4]; cho-derived): 1.35 µM

Compound: Bis (3-n-propyl-2,4-pentanedionato) (N,N-bis(2-chloroethyl)ethylenediamine)cobalt(III) Percholate [listing 2 of 2 here]
- IC50 ([4]; cho-derived): 18.5 µM
